Assay results as given in ChEMBL document CHEMBL1134769, “Potent and selective nonpeptide inhibitors of caspases 3 and 7” (J Med Chem, 2001).
“And” between values parts separate entries of the source, which are not always exact repeats. Equal entries are not always repeated. The source made the active and inactive calls. The rule behind the calls is not given here.

Columns and labels:
[1] = tested on: C20/A4; test: In vitro inhibition of Chondrocyte cell line C20/A4 apoptosis at 10 uM of compound; format: functional, Homo sapiens
Summary of the method: (§1)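 Immortalized human chondrocyte line C20/A4 seeded at 20 000 cells/well overnight, then exposed 24 h to 4 μg/mL camptothecin with or without compound. Floating and adherent cells combined and lysed 30 min at 4 °C, then clarified at 14000g. Mono- and oligonucleosome DNA fragments measured by cell death ELISA; result expressed as % inhibition of apoptosis.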

[2] = tested on: Jurkat (Homo sapiens); test: In vitro inhibition of Jurkat cell apoptosis at 10 uM of compound
[3] = tested on: Jurkat (Homo sapiens); test: In vitro inhibition of Jurkat cell apoptosis at 50 uM of compound
[4] = tested on: C20/A4; test: In vitro inhibition of Chondrocyte cell line C20/A4 apoptosis at 25 uM of compound; format: functional, Homo sapiens; summary of the method: as §1
[5] = biological target: T1, Caspase-3 (Homo sapiens, UniProt P42574); test: In vitro inhibition of Caspase-3 in presence of camptothecin induced chondrocyte cell cytosol.
T1 sequence (P42574 whole entry): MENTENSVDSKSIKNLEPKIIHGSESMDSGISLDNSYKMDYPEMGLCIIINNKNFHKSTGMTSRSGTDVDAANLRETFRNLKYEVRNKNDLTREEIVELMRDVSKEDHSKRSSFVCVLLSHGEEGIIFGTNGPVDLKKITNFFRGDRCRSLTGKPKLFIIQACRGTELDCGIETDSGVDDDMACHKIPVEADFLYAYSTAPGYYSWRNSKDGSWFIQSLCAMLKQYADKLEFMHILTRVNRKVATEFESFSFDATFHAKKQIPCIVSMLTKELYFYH
Summary of the method: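 IC50 measured in cytosol from camptothecin-treated (apoptotic) chondrocytes at 90% of assay volume. Two conditions: the endogenous caspase 3-like activity alone, or with added recombinant human caspase 3 (~10 units/assay). Buffer was 25 mM K+HEPES pH 7.5, 0.1% CHAPS, 50 mM KCl and 5 mM β-mercaptoethanol, with 10 μM Ac-DEVD-AMC. AMC fluorescence was read at 30 °C (ex 360/em 460 nm) with 5% final DMSO.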

[6] = biological target: T1, Caspase-3; test: In vitro inhibition of Caspase-3 in presence of uninduced chondrocyte cell cytosol
Summary of the method: (§2)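 IC50 against recombinant full-length human caspase 3 (~10 units/assay; 1 unit = 1 pmol AMC/min), with cytosol from uninduced (nonapoptotic) chondrocytes making up 90% of assay volume. Assay buffer was 25 mM K+HEPES pH 7.5, 0.1% CHAPS, 50 mM KCl and 5 mM β-mercaptoethanol, with 10 μM Ac-DEVD-AMC. AMC was read at 30 °C (ex 360/em 460 nm) with 5% final DMSO.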

[7] = biological target: T1, Caspase-3; test: In vitro inhibition of Caspase-3 in presence of naive chondrocyte cell cytosol; summary of the method: as §2
[8] = biological target: T1, Caspase-3; test: Inhibition of recombinant human caspase-3
[9] = biological target: T1, Caspase-3; test: Inhibitory activity against caspase-3; details: read-out: Ki app
Summary of the method: (§3)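 Recombinant full-length human caspase 3 or 7, ~10 units/assay (1 unit = 1 pmol AMC/min). Substrate 10 μM Ac-DEVD-AMC. AMC fluorescence at 360/460 nm, 30 °C, with 5% final DMSO. Single-dose screen (typically 5–50 μM), then IC50 curves; repeated IC50s had CVs typically <30%.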

[10] = biological target: T2, Caspase-9 (Homo sapiens, UniProt P55211); test: Inhibitory activity against Caspase-9; details: read-out: Ki app
T2 sequence (P55211 whole entry): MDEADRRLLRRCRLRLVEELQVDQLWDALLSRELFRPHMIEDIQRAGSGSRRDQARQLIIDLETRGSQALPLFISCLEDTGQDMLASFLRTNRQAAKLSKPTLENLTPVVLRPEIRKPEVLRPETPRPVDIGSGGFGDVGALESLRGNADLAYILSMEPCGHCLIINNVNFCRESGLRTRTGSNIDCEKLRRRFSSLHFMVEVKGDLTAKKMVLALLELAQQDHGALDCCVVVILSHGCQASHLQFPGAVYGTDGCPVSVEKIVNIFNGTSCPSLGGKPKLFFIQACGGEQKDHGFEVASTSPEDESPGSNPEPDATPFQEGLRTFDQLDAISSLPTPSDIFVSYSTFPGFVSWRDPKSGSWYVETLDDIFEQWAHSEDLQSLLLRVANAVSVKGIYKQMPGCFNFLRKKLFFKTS

[11] = biological target: Caspase-8 (Homo sapiens, UniProt Q14790); test: Inhibitory activity against Caspase-8; details: read-out: Ki app
Summary of the method: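 Recombinant full-length human caspase 8, ~10 units/assay, in Na+MOPS pH 7.5 with 10% glycerol, 0.25 mM EDTA and 5 mM β-mercaptoethanol. Substrate 10 μM Ac-IETD-AMC. Fluorescence at 360/460 nm, 30 °C, 5% final DMSO. Compounds screened at a single dose (typically 5–50 μM), then full IC50 curves for actives.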

[12] = biological target: T3, Caspase-1 (Homo sapiens, UniProt P29466); test: Inhibitory activity against caspase-1; details: read-out: Ki app
T3 sequence (P29466 whole entry): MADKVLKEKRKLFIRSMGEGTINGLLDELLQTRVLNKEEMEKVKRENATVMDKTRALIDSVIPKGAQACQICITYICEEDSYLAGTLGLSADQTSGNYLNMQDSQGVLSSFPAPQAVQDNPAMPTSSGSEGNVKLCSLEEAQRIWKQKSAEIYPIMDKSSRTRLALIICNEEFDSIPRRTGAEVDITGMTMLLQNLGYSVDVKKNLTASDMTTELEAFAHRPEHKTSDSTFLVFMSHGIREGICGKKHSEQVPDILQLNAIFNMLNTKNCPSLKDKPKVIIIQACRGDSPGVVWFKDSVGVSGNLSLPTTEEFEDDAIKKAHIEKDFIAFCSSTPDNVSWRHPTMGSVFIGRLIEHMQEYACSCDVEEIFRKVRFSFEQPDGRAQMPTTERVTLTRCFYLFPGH
Summary of the method: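 Recombinant full-length human caspase 1, ~10 units/assay, in 25 mM K+HEPES pH 7.5 with 10% sucrose, 0.1% CHAPS and 5 mM β-mercaptoethanol. Substrate 10 μM Ac-YVAD-AMC. AMC read at 360/460 nm, 30 °C, with 5% final DMSO. Single-dose screen (typically 5–50 μM), followed by IC50 curves for active compounds.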

[13] = biological target: T4, Caspase-4 (Homo sapiens, UniProt P49662); test: Inhibitory activity against caspase-4; details: read-out: Ki app
T4 sequence (P49662 whole entry): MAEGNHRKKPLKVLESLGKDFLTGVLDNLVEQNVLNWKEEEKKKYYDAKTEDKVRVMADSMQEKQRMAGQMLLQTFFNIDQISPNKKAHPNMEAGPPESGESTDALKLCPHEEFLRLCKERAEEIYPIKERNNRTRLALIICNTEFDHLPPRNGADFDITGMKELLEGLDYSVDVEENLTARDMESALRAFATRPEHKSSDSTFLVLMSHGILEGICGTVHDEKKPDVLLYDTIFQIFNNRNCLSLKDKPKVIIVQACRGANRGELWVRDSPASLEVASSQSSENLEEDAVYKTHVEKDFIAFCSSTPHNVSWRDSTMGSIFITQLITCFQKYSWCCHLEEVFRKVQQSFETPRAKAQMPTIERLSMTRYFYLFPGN
Summary of the method: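 Recombinant full-length human caspase 4, ~10 units/assay, in potassium acetate pH 5.8 with 1 mM EDTA, 10% sucrose, 0.1% CHAPS and 5 mM β-mercaptoethanol. Substrate 100 μM Ac-LEED-AMC. Read at 360/460 nm, 30 °C, 5% final DMSO. Single-dose screen (typically 5–50 μM), then IC50 curves for actives.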

[14] = biological target: T5, Caspase-7 (Homo sapiens, UniProt P55210); test: Inhibitory activity against Caspase-7; details: read-out: Ki app; summary of the method: as §3
T5 sequence (P55210 whole entry): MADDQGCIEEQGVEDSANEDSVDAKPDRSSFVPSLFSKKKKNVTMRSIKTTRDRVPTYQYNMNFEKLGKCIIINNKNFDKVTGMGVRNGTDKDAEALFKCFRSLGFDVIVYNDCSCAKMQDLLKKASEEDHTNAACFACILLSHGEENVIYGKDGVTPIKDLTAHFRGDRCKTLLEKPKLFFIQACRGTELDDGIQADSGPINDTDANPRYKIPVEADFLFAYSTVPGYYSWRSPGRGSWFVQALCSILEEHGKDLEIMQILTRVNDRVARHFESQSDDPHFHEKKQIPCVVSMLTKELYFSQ

[15] = biological target: T6, Caspase-6 (Homo sapiens, UniProt P55212); test: Inhibitory activity against Caspase-6; details: read-out: Ki app
T6 sequence (P55212 whole entry): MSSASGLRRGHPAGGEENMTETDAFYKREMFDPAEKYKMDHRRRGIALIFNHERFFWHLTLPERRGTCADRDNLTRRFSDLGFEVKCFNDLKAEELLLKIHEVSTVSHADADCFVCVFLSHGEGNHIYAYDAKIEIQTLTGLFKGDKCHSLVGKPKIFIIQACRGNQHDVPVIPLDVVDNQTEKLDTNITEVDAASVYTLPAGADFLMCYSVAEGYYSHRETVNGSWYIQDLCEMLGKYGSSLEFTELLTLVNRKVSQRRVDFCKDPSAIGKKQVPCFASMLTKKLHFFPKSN
Summary of the method: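 Recombinant full-length human caspase 6 (~10 units/assay) in 50 mM Tris-HCl pH 7.4 with 0.1% CHAPS, 1.5 mM MgCl2, 1 mM EDTA and 5 mM β-mercaptoethanol. Substrate 10 μM Ac-DEVD-AMC. AMC monitored at 360/460 nm, 30 °C, final DMSO 5%. Single-dose screen (typically 5–50 μM), then IC50 determination.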

[16] = biological target: T7, Caspase-2 (Homo sapiens, UniProt P42575); test: Inhibitory activity against caspase-2; details: read-out: Ki app
T7 sequence (P42575 whole entry): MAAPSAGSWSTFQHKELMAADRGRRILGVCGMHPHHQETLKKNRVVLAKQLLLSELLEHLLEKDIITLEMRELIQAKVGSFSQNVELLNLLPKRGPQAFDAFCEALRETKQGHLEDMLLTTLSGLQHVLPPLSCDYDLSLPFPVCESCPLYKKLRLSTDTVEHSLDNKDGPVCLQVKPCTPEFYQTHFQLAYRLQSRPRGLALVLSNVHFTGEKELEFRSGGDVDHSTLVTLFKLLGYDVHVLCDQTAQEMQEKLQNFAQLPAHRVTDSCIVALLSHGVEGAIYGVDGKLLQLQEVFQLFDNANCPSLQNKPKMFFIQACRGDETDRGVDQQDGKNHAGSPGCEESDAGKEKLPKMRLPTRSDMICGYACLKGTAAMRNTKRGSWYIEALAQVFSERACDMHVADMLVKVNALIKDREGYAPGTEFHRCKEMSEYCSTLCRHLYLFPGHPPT
Summary of the method: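 Recombinant full-length human caspase 2 (~10 units/assay) in 50 mM sodium acetate pH 6.2 with 10% glycerol, 0.25 mM EDTA and 5 mM β-mercaptoethanol. Substrate 25 μM Ac-VDVAD-AMC. Fluorescence at 360/460 nm, 30 °C, final DMSO 5%. Compounds screened at a single dose (typically 5–50 μM), then full IC50 curves where activity was seen.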

[17] = tested on: C20/A4; test: In vitro inhibition of Chondrocyte cell line C20/A4 apoptosis at 10 uM of compound; Not active; format: functional, cell-based; details: Homo sapiens; summary of the method: as §1
[18] = tested on: C20/A4; test: In vitro inhibition of Chondrocyte cell line C20/A4 apoptosis at 25 uM of compound; Not active; format: functional, cell-based; details: Homo sapiens; summary of the method: as §1

Chain of Caspase-8 (Q14790 217-374 limits assumed): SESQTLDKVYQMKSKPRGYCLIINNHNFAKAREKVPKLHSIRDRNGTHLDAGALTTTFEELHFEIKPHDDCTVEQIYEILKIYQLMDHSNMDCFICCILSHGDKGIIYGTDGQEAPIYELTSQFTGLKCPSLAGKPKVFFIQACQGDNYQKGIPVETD
Chain of Caspase-8 (Q14790 385-479 limits assumed): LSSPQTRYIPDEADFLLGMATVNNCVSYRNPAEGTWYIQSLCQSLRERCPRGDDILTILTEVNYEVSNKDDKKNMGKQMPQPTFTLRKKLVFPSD

Structure (SMILES) | Inhibition [1] | Inhibition [2] | Inhibition [3] | Inhibition [4] | IC50 [8] | Ki [9] | Ki [10] | Ki [11] | Ki [12] | Ki [13] | Ki [14] | Ki [15] | Ki [16] | also measured
C=CCN1C(=O)C(=O)c2cc(S(=O)(=O)N3CCC[C@H]3COc3ccccc3)ccc21 | 71% | 60% | 89% | 95% | – | – | – | – | – | – | – | – | – | –
CN1C(=O)C(=O)c2cc(S(=O)(=O)N3CCC[C@H]3COc3ccccc3)ccc21 | 48% | 41% | 92% | 85% | 30 µM and 47 µM | – | – | – | – | – | – | – | – | IC50 [5]: 0.84 µM; IC50 [6]: 7.5 µM; IC50 [7]: 7.5 µM
CN1C(=O)C(=O)c2ccccc21 | – | – | – | – | > 50 µM | – | – | – | – | – | – | – | – | –
O=C1Nc2ccc(S(=O)(=O)N3CCCC3)cc2C1=O | – | – | – | – | 2.8 µM | 1.4 µM | 12 µM | > 50 µM | 9 µM | > 50 µM | 3 µM | > 50 µM | > 50 µM | –
CN1C(=O)C(=O)c2cc([N+](=O)[O-])ccc21 | – | – | – | – | 1 µM | 0.5 µM | 7.2 µM | > 50 µM | 12 µM | 4 µM | 0.29 µM | 1.7 µM | > 50 µM | –
COC[C@H]1CCCN1S(=O)(=O)c1ccc2c(c1)C(=O)C(=O)N2 | – | 15% | 22% | – | 18 µM | – | – | – | – | – | – | – | – | NA [17]: inactive; NA [18]: inactive
O=C1Nc2ccc(S(=O)(=O)N3CCCC3C(=O)Nc3ccccc3)cc2C1=O (centres undefined) | – | – | – | – | 0.14 µM | – | – | – | – | – | – | – | – | –
O=C1C(=O)N(Cc2ccncc2)c2ccc(S(=O)(=O)N3CCC[C@H]3COc3ccccc3)cc21 | 64% | – | – | 89% | – | – | – | – | – | – | – | – | – | –
O=C1C(=O)N(Cc2ccccc2)c2ccc([N+](=O)[O-])cc21 | – | – | – | – | 0.25 µM | 0.13 µM | 5 µM | 31 µM | 18 µM | 5 µM | 0.17 µM | 1 µM | > 25 µM | –
CN1C(=O)C(=O)c2cc(C(=O)O)ccc21 | – | – | – | – | > 50 µM | – | – | – | – | – | – | – | – | –
